HKDC1 activator: activators of human hexokinase HKDC1; recombinant HKDC1, G6PDH/diaphorase resazurin fluorescence; active compounds read low; activity change, negative = activation, % at 20 µM; 340,000 compounds, 0.056% hits;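 active = activation of 40% or more at 20 µM, a change of -40% or lower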
Target sequence (Q2TB90 whole entry, looked up): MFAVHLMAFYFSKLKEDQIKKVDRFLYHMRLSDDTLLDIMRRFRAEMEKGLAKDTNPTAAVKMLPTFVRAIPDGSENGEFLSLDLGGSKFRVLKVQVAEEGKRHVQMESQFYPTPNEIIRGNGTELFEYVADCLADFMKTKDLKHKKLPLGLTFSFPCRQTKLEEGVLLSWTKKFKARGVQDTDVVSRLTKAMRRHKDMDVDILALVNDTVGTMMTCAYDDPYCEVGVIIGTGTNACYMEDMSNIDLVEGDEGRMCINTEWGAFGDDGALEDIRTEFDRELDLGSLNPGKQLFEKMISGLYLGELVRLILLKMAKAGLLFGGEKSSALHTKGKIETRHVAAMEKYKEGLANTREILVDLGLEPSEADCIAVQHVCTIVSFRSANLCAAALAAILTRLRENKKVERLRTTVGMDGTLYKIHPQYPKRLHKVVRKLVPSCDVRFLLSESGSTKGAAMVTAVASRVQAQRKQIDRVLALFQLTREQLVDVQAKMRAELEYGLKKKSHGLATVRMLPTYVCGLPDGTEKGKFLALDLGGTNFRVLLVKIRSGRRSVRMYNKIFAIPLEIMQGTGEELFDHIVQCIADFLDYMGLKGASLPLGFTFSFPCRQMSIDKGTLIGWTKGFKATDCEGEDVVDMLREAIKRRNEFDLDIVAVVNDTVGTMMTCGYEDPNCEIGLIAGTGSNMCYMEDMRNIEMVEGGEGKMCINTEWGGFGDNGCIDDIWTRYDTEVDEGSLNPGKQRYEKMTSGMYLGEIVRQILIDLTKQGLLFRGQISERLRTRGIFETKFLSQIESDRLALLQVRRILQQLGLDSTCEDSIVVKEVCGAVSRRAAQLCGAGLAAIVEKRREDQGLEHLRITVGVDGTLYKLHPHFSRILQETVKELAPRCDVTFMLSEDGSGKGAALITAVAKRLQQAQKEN
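Signal: coupled resazurin-to-resorufin fluorescence, Ex 525/Em 613 nm. Test system: in-house human HKDC1 enzyme, G6PDH and diaphorase coupling enzymes. Quantity: HKDC1 5 µg/mL. Timing: 90 min reaction at room temperature, dark.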
* marks the source's active call; other numbers are inactive results. Not all results are given here.

SMILES	HKDC1 activator
O=C1/C(=C\c2ccc(Cl)c(Cl)c2)CN(C(=O)CCN2CCOCC2)C/C1=C/c1ccc(Cl)c(Cl)c1	60.7
COc1cc(NC(=O)c2cnc(N)s2)cc(C(=O)Nc2cccc(C(F)(F)F)c2)c1	59.2
COc1ccc(C2=CC3=C(Br)C(=O)C(C)(OC(=O)c4cccs4)C(=O)C3=CO2)cc1 (configuration not stated)	50.0
CCCC(=O)N1CCN(Cc2ccc3c(c2)OCO3)CC1	-56.9*
CC(C)C(=O)N(c1cc2sc(=O)oc2c2ccccc12)S(=O)(=O)c1cccs1	45.0
CCNc1ccc(Br)cc(C(=O)/C=C/c2c(Cl)cccc2Cl)c1=O	37.3
COC(=O)c1cc(C)nc2c1C(=O)C(=O)C=C2N1CCOCC1	68.1
CCc1ccc(S(=O)(=O)NCCc2cn3ccccc3n2)s1	39.4
O=C(CCNC(=O)c1ccc([N+](=O)[O-])cc1)NCCC1=CCCCC1	35.0
O=C(/C=C/c1cccs1)Nc1scc(-c2ccccc2)c1C(=O)O	81.2
COc1cccc(CC(Cc2nc3ccccc3[nH]2)c2nc3ccccc3[nH]2)c1 (configuration not stated)	49.7
O=C(CN1C(=O)/C(=C2\SC(=S)N(CCS(=O)(=O)O)C2=O)c2ccccc21)Nc1cccc(Br)c1	58.4
Cc1ccc(NC2=C/C(=N\S(=O)(=O)c3cccs3)c3ccccc3C2=O)c(C)c1	40.1
Cc1cc(C)c2c(=N)c3ccccc3n(CCCCCCCCn3c4ccccc4c(=N)c4c(C)cc(C)nc43)c2n1	74.2
O=C1NC(=S)N/C1=C/c1cc2c(cc1[N+](=O)[O-])OCO2	-66.8*
CCOC(=O)c1c(C)[nH]c(C2=NNC(=Nc3ccccc3OC)SC2)c1C	-164.6*
N#CC(C#N)=C1SC(=Nc2ccccc2)C(=Nc2ccccc2)N1c1ccccc1	-85.7*
CCOC(=O)/C(=C\c1cccnc1)C(=O)c1cc(C(C)=O)c(Nc2ccccc2)s1	42.5
O=S(=O)(O)c1cc(O)c2ccc(Nc3ccccc3)cc2c1	49.9
O=c1[nH]c(=O)c2nc3c4ccccc4c4ccccc4c3nc2[nH]1	37.3
CCOC(=O)N1CCN(c2cc(NCCC(=O)O)c3c4c(onc24)-c2ccccc2C3=O)CC1	37.1
O=S(=O)(NC1c2cccc3cccc(c23)C1N1CCN(CCO)CC1)c1ccccc1 (configuration not stated)	-66.1*
C/C(=N\NC(=O)c1c(C)nc2ccccn12)c1ccc(O)cc1O	-45.1*
Cc1cc(C)n(CCC(=O)N/N=C/c2ccc(O)cc2O)n1	-42.3*
O=C(O)CSc1cc(NS(=O)(=O)c2ccc(Cl)cc2)c2ccccc2c1O	65.4
SMILES	HKDC1 activator
O=C(CNC(=O)c1ccc2c(c1)OCCO2)N/N=C/c1ccc(O)cc1O	-50.6*
Cn1c(/N=C/c2c(O)ccc3ccccc23)nc2ccccc21	53.7
COC(=O)CCC(=O)OC1(C)C(=O)C2=CN(Cc3ccc4c(c3)OCO4)C(c3ccc(OC)cc3)=CC2=C(Br)C1=O (configuration not stated)	39.9
CC(OC(=O)c1cc(O)c2ccccc2c1O)C(=O)Nc1ccc(C(N)=O)cc1 (configuration not stated)	39.0
O=C(N/N=C1/C(=O)c2cccc3cccc1c23)c1ccc(Cl)cc1	43.5
Cc1onc(-c2ccccc2)c1C(=O)NNC(=S)NC(=O)/C=C/c1cccs1	-57.2*
Cn1nccc1C(=O)N1CCN(c2cccc(Cl)c2)CC1	38.7
COc1cc(/C=C(\C#N)c2nc3ccc(C)cc3[nH]2)cc([N+](=O)[O-])c1O	41.3
Cc1nnc(N=c2ssnc2Cl)o1	-88.2*
CC(=O)Oc1cccc2c1C(=O)C1CC=CC(OC(C)=O)C1C2=O (configuration not stated)	-44.5*
COC(=O)c1sc(NC(=O)CSc2nc3nc(C)cc(C)n3n2)c(C(=O)OC)c1C	35.3
Cc1ccc(SC2=C(N(C)C)C(=O)c3ccccc3C2=O)cc1	57.4
Cc1oc2c(c1C(=O)c1ccccc1)C(=O)C(=O)c1ccccc1-2	42.2
O=C(NCCC(=O)N1CCCC(C(F)(F)F)C1)c1ccc(Br)cc1 (configuration not stated)	36.2
CCN1CCN(c2cc3c(nn2)Oc2ccccc2N3C)CC1	-43.8*
CCOC(=O)c1c(C)[nH]c(C2=NNC(=Nc3ccccc3)SC2)c1C	-305.8*
CCC(C)(C)NC(=O)C1CCC(CNS(=O)(=O)c2cccc3nsnc23)CC1 (configuration not stated)	51.3
CSc1nc(N(C)CCO)c2sc3nc(-c4ccco4)c4c(c3c2n1)CCC4	47.0
COc1ccc(-c2cc3ccccc3[nH]2)cc1	38.5
Cc1cc(O)c(-c2cc(O)c(C)cc2O)cc1O	44.7
O=S(=O)(c1ccc(NC(=S)NN=C(Cc2ccccc2)Cc2ccccc2)cc1)N1CCOCC1	-47.1*
CC(=O)C1=C(c2ccccc2)N(C(C)=O)n2c(C)nnc2S1	-314.6*
Cc1cc2nnc(SCC(=O)Nc3cc(S(=O)(=O)N4CCOCC4)ccc3Cl)n2c2ccccc12	47.8
O=C1C=CC(=O)C(CNc2ccc(C(=O)OCc3ccccc3)cc2)=C1	46.7
O=C(Nc1ccc(N2CCCC2)cc1)c1cccc(-c2cc3ccccc3oc2=O)c1	-40.2*
COc1ccc(N=C2C(=S)N(c3ccc(OC)cc3)C(=NS(=O)(=O)c3ccccc3)N2c2ccccc2)cc1	-68.5*
CN(C)Cc1cc(O)c(CN(C)C)cc1O	47.4
Nc1ccc(N)c(C(=O)O)c1	36.0
CC(=O)NC1C(=O)N(CCN2CCOCC2)c2ccc(F)cc21 (configuration not stated)	79.3

Screening results from PubChem BioAssay.
